How the values were obtained:
[1] = folding enthalpy; higher = less favourable; fluorescence melt of hairpins on a sequencing array, two-state fit; settings: sodium 0.088 M
How it was run: (§1)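 In 50 mM Na-HEPES pH 8.0 containing 25 mM NaCl, hairpins from the library on a sequenced MiSeq flow cell were imaged for Cy3 fluorescence at 2.5 °C steps up to 60 °C, with Cy3 and quencher oligos annealed. After normalisation to pre-quench Cy3 and to control constructs, two-state fits with bootstrapping gave melting temperature and folding enthalpy. Four replicates were combined by inverse-variance weighting, and fitted temperatures were shifted up by 9.35 °C to match UV melts.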

[2] = melting temperature; fluorescence melt of hairpins on a sequencing array, two-state fit, raised by 9.35 °C to match UV melts; settings: sodium 0.088 M
How it was run: as §1

Row | Sequence | folding enthalpy [1] [kcal/mol] | Tm [2] [°C]
1 | GGTGATACGAAAGTAACC (((..(((....)))))) | -11.7 | 33.6
2 | GGGAGCGAAAGCTACCCC ((((((....)))..))) | -12 | 59.8
3 | GATCTAGCTATAGATC ((((((....)))))) | -40.2 | 47.7
4 | GCCCGGGGAAACCCAGGC (((.(((....))).))) | -32.6 | 52.8
5 | GCATGGCGAAAGCCTAGC ((..(((....)))..)) | -17.9 | 52.1
6 | GCACGGCGAAAGCCCAGC ((..(((....)))..)) | -12.2 | 38.4
7 | ATGGGGAAACCCAT (((((....))))) | -23.4 | 47.3
8 | CGTAAGCGGAAACGCACG (((..(((....)))))) | -22.6 | 41.8
9 | GCAACGCGAAAGCGGCGC ((..(((....)))..)) | -26.6 | 66.7
10 | GTTATCGCGAAAGCGAAC (((..(((....)))))) | -7.39 | 29.8
11 | GATCTCCCGGAGATC ((((((...)))))) | -37.4 | 53.8
12 | GATCAGTTGTCTGATC ((((((....)))))) | -39.2 | 50.5
13 | GCGGCTGGAAACAACCGC ((((.((....)).)))) | -45 | 54
14 | GACGCTCCGAAAGGAGTC (((..(((....)))))) | -9.32 | 34.5
15 | GCTACAGAAATGTAGC ((((((....)))))) | -33.1 | 55.4
16 | GATCGCACGGCGATC ((((((...)))))) | -33 | 69.3
17 | GCACGGCGAAAGCGGCGC ((.(.((....)).).)) | -24.1 | 57
18 | GAGGGTGGAAACGCTCTC (((.(.(....).).))) | -20.3 | 49.4
19 | GCAATTGGAAACAATCGC ((.((((....)))).)) | -27.4 | 38.8
20 | GGCCATCGAAAGATAGCC (((.(((....))).))) | -29.4 | 48.3
21 | GTCTCCGAAAGGACAGAC ((((((....)))..))) | -17.3 | 37.2
22 | GCCCGTCGAAAGACCGGC (((.(((....))).))) | -38.4 | 52.6
23 | GACCAGGGAAACCTAGTC (((.(((....))).))) | -16.9 | 32.7
24 | GTGTACTCGAAAGAGCAC (((..(((....)))))) | -21.8 | 43.5

Row | Sequence | folding enthalpy [1] [kcal/mol] | Tm [2] [°C]
25 | GCGCTCGGAAACGAGCAC (.(((((....))))).) | -10.4 | 51.5
26 | GGTAACGAAAGTTAGACC ((((((....)))..))) | -13 | 33.6
27 | GGGTACCGAAAGGTCCC (((.(((....)))))) | -24.2 | 54.9
28 | GTAGCGCGAAAGCGTAC (((.(((....)))))) | -10.8 | 44
29 | GATCACTGAAGTGATC ((((((....)))))) | -36.4 | 56.8
30 | GATACGCGAAAGCGATC (((.(((....)))))) | -13.1 | 37.7
31 | CATACGAAAGTATG (((((....))))) | -25.1 | 50.4
32 | GACGGCGAAAGCCTGTC ((((((....))).))) | -15.6 | 58.6
33 | GGCAGTGCGAAAGCAGCC (((..(((....)))))) | -19.7 | 53
34 | GAGCTAGGAAACTAGCTC (((((((....))))))) | -37.9 | 62.4
35 | GCATAGTCGAAAGACTGC (((..(((....)))))) | -15.2 | 43.1
36 | GACGTTGGAAACAGCGTC ((((.((....)).)))) | -39.6 | 52.1
37 | GCAAATCGAAAGATGTGC (((.(((....))).))) | -28.3 | 48.8
38 | GAAGTGCGAAAGCAATTC (((.(((....))).))) | -28.2 | 52.8
39 | CAGGAGAAATCCTG (((((....))))) | -19.7 | 43.7
40 | GACCTGGGAAACTGGGTC ((((..(....)..)))) | -25 | 44.4
41 | GCATAGCGAAAGCTAGGC ((.((((....)))).)) | -27.1 | 67
42 | GATCTCAGCCGAGATC ((((((....)))))) | -39.6 | 52.6
43 | GCTATGCGAAAGCTTTGC ((.(.((....)).).)) | -18.2 | 43.4
44 | GGGATTGAAAAATCCC ((((((....)))))) | -43.6 | 55.8
45 | GACCGTGAAAACGGTC ((((((....)))))) | -41.1 | 68.1
46 | GTTTCCGAAAGGAAAAC ((((((....))).))) | -16.1 | 45.1
47 | GATATACGAAAGTAAATC (((.(((....))).))) | -14.6 | 33
48 | GTTGCCGAAAGGCAAAC ((((((....))).))) | -11.6 | 58

Row | Sequence | folding enthalpy [1] [kcal/mol] | Tm [2] [°C]
49 | GCCTTCGGAAACAAAGGC (((((.(....).))))) | -27.5 | 41.9
50 | GGCGCCGAAAGGCACGCC ((((((....)))..))) | -15.7 | 63.4
51 | GATAACGGAAACGTTGTC ((.((((....)))).)) | -28 | 45.8
52 | GACGCCGAAAGGCTGTC ((((((....))).))) | -18.4 | 56.9
53 | GATCAGCAGCTGATC ((((((...)))))) | -48.4 | 48.8
54 | GATCTATTAATAGATC ((((((....)))))) | -37.8 | 45.2
55 | GTCATCCGAAAGGAAGAC (((.(((....))).))) | -29.9 | 49.3
56 | GCCCCCGAAAGGGACGGC ((((((....)))..))) | -21 | 50.9
57 | GATCGTAAATACGATC ((((((....)))))) | -38.9 | 53
58 | GTGTACGAAAGTACTCAC ((((((....)))..))) | -11.4 | 35.7
59 | GGCGTCCGAAAGGAGGCC (((.(((....))).))) | -27 | 69.1
60 | GTCACTGGAAACGGTGAC (((((.(....).))))) | -47.5 | 52.7
61 | GCAAAGCGAAAGCTCCGC ((..(((....)))..)) | -11.4 | 29
62 | GGAAATCGAAAGATATCC (((.(((....))).))) | -26.2 | 37.8
63 | GTATCCGAAAGGACTAC ((((((....))).))) | -14.3 | 35.9
64 | GCGATGGGAAACTATCGC (((((.(....).))))) | -42 | 55.9
65 | GCCTAGCGAAAGCTGCGC ((..(((....)))..)) | -17.6 | 49.6
66 | GATCTCTATAGAGATC ((((((....)))))) | -38.7 | 55
67 | GGCCTGGGAAACTGGGCC ((((..(....)..)))) | -38 | 54.7
68 | GCGACGAATCGC ((((....)))) | -13.1 | 49.6
69 | GAGGACGAAAGTCTCTC ((((((....))).))) | -18 | 46.5
70 | GCATTACGAAAGTACTGC (((.(((....))).))) | -36.5 | 46.4
71 | GATCGATTGATCGATC ((((((....)))))) | -45.5 | 54.8
72 | GGGTAGGGAAACCTGCCC (((.(((....))).))) | -45 | 55.7

Row | Sequence | folding enthalpy [1] [kcal/mol] | Tm [2] [°C]
73 | GATCAATGTTTGATC ((((((...)))))) | -30.8 | 43.8
74 | GATCCTCTAGAGGATC ((((((....)))))) | -42.6 | 56.4
75 | GGCTGGGGAAACTCGGCC (((.(.(....).).))) | -36.5 | 49.4
76 | GATCCCTATGGGGATC ((((((....)))))) | -31.3 | 65.5
77 | GGCGACCGAAAGGTGCC (((.(((....)))))) | -20.9 | 63.5
78 | GTCTAGCCGAAAGGCGAC (((..(((....)))))) | -10.8 | 43.1
79 | GATCGACCAGTCGATC ((((((....)))))) | -43.9 | 57.4
80 | ATTGGGAAACCAAT (((((....))))) | -16.9 | 40.3
81 | GAATGGGGAAACCTATTC ((((.((....)).)))) | -31.6 | 37.9
82 | GACAAAGCGAAAGCTGTC (((..(((....)))))) | -19.7 | 50.6
83 | GAAAGCCGAAAGGCATTC (((.(((....))).))) | -15.2 | 45.9
84 | GTCAGCGAAAGCTGGGAC ((((((....)))..))) | -9.13 | 40.2
85 | GTCGCAGAAATGCGAC ((((((....)))))) | -38.1 | 69.1
86 | GTATCCGGAAACGGACAC ((.((((....)))).)) | -19.8 | 39
87 | GACTCCGAAAGGAGTGTC ((((((....)))..))) | -12.3 | 58.4
88 | GCGGCTCCCGC ((((...)))) | -23.7 | 56.9
89 | GATCTAACGATAGATC ((((((....)))))) | -29.4 | 34.1
90 | GACAAGCGAAAGCTAGTC (((.(((....))).))) | -23 | 52
91 | GATCCCTCTTGGGATC ((((((....)))))) | -36.8 | 63.7
92 | GCAATAGAAATATTGC ((((((....)))))) | -26.5 | 46.4
93 | GTATGTACGAAAGTATAC (((..(((....)))))) | -11.4 | 31
